Reference: ChEMBL document CHEMBL3124903, “Synthesis, docking and evaluation of antioxidant and antimicrobial activities of novel 1,2,4-triazolo[3,4-b][1,3,4]thiadiazol-6-yl)selenopheno[2,3-d]pyrimidines” (Eur J Med Chem, 2014)
Values after ≈ are worked out from the molar mass of the structure shown.

What was measured:
Type in all cases: functional
Bacillus subtilis = assay: Antibacterial activity against Bacillus subtilis assessed as growth inhibition by microdilution broth susceptibility assay
Aspergillus flavus = assay: Antifungal activity against Aspergillus flavus assessed as growth inhibition by NCCLS broth dilution assay
Klebsiella pneumoniae = assay: Antibacterial activity against Klebsiella pneumoniae assessed as growth inhibition by microdilution broth susceptibility assay
Candida albicans = assay: Antifungal activity against Candida albicans assessed as growth inhibition by NCCLS broth dilution assay
In short: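 Yeast susceptibility is tested by the NCCLS reference broth dilution method. MIC is read as the endpoint, and a DMSO vehicle control is included.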

[1] = Antioxidant activity assessed as NO radical scavenging activity after 150 mins by griess reagent method
Escherichia coli = assay: Antibacterial activity against Escherichia coli assessed as growth inhibition by microdilution broth susceptibility assay
Staphylococcus aureus = assay: Antibacterial activity against Staphylococcus aureus assessed as growth inhibition by microdilution broth susceptibility assay
[2] = Antioxidant activity assessed as H2O2 radical scavenging activity
[3] = tested on: Radical scavenging activity; assay: Antioxidant activity assessed as DPPH radical scavenging activity after 30 mins by spectrophotometric assay
In short: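 The compound is mixed with methanolic DPPH and incubated for 30 min at room temperature. Absorbance is read against a blank at 517 nm. Percent scavenging is taken from absorbance of a control with all reagents except the compound versus the sample. Runs are in triplicate, and IC50 is reported.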

Compound	MIC (Bacillus subtilis) [µg/mL]	MIC (Aspergillus flavus) [µg/mL]	MIC (Klebsiella pneumoniae) [µg/mL]	MIC (Candida albicans) [µg/mL]	IC50 [1] [µg/mL]	MIC (Escherichia coli) [µg/mL]	MIC (Staphylococcus aureus) [µg/mL]	IC50 [2] [µg/mL]	IC50 [3] [µg/mL]
Cc1c(-c2nn3c(-c4ccccc4)nnc3s2)[se]c2ncnc(Nc3ccc(Cl)cc3)c12	> 100	50 (≈ 95.6 µM)	> 100	> 100	18.41 (≈ 35.2 µM)	> 100	50	17.03 (≈ 32.6 µM)	14.82 (≈ 28.3 µM)
Cc1ccc(-c2nnc3sc(-c4[se]c5ncnc(Nc6ccc(Cl)cc6)c5c4C)nn23)cc1	50	50 (≈ 93.1 µM)	25	> 100	21.64 (≈ 40.3 µM)	50	25	19.14 (≈ 35.6 µM)	13.31 (≈ 24.8 µM)
COc1ccc(-c2nnc3sc(-c4[se]c5ncnc(Nc6ccc(Cl)cc6)c5c4C)nn23)cc1	25	6.25 (≈ 11.3 µM)	25	6.25 (≈ 11.3 µM)	19.82 (≈ 35.8 µM)	12.5	12.5	21.09 (≈ 38.1 µM)	12.75 (≈ 23.1 µM)
Cc1c(-c2nn3c(-c4ccc(O)cc4)nnc3s2)[se]c2ncnc(Nc3ccc(Cl)cc3)c12	3.12	3.12 (≈ 5.79 µM)	6.25	1.56 (≈ 2.89 µM)	13.72 (≈ 25.5 µM)	6.25	6.25	15.38 (≈ 28.5 µM)	11.02 (≈ 20.4 µM)
Cc1c(-c2nn3c(-c4ccc([N+](=O)[O-])cc4)nnc3s2)[se]c2ncnc(Nc3ccc(Cl)cc3)c12	> 100	> 100	> 100	> 100	46.92 (≈ 82.6 µM)	> 100	> 100	48.31 (≈ 85.1 µM)	33.28 (≈ 58.6 µM)
Cc1c(-c2nn3c(-c4ccccc4)nnc3s2)[se]c2ncnc(Nc3ccc(F)c(Cl)c3)c12	50	50 (≈ 92.4 µM)	100	25 (≈ 46.2 µM)	20.27 (≈ 37.5 µM)	100	50	22.92 (≈ 42.4 µM)	13.24 (≈ 24.5 µM)
Cc1ccc(-c2nnc3sc(-c4[se]c5ncnc(Nc6ccc(F)c(Cl)c6)c5c4C)nn23)cc1	12.5	12.5 (≈ 22.5 µM)	12.5	25 (≈ 45.1 µM)	16.52 (≈ 29.8 µM)	12.5	6.25	18.36 (≈ 33.1 µM)	12.86 (≈ 23.2 µM)
COc1ccc(-c2nnc3sc(-c4[se]c5ncnc(Nc6ccc(F)c(Cl)c6)c5c4C)nn23)cc1	3.12	3.12 (≈ 5.47 µM)	6.25	3.12 (≈ 5.47 µM)	12.74 (≈ 22.3 µM)	6.25	6.25	17.08 (≈ 29.9 µM)	10.41 (≈ 18.2 µM)
Cc1c(-c2nn3c(-c4ccc(O)cc4)nnc3s2)[se]c2ncnc(Nc3ccc(F)c(Cl)c3)c12	3.12	1.56 (≈ 2.8 µM)	3.12	1.56 (≈ 2.8 µM)	8.2 (≈ 14.7 µM)	3.12	3.12	12.54 (≈ 22.5 µM)	9.46 (≈ 17 µM)
Cc1c(-c2nn3c(-c4ccc([N+](=O)[O-])cc4)nnc3s2)[se]c2ncnc(Nc3ccc(F)c(Cl)c3)c12	100	> 100	50	> 100	30.17 (≈ 51.5 µM)	50	100	36.42 (≈ 62.2 µM)	26.94 (≈ 46 µM)
O=C1O[C@H]([C@@H](O)CO)C(O)=C1O [ASCORBIC ACID]					14.62 (≈ 83 µM)			15.24 (≈ 86.5 µM)	12.27 (≈ 69.7 µM)
Cc1cc(C(C)(C)C)c(O)c(C(C)(C)C)c1 [BUTYLATED HYDROXYTOLUENE]					19.06 (≈ 86.5 µM)			17.82 (≈ 80.9 µM)	16.53 (≈ 75 µM)
O=C(O)c1cn(C2CC2)c2cc(N3CCNCC3)c(F)cc2c1=O [CIPROFLOXACIN]	6.25		6.25						
OC(Cn1cncn1)(Cn1cncn1)c1ccc(F)cc1F [FLUCONAZOLE]		3.12 (≈ 10.2 µM)		3.12 (≈ 10.2 µM)					
